Data reported in ChEMBL document CHEMBL1687717 (Antimicrob Agents Chemother, 2008).
The source made the active and inactive calls. The rule behind the calls is not given here.

What was measured:
[1] = Effect on growth of Lactobacillus crispatus at 50 ug/ml after 24 hrs
Outline: (§1)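 L. crispatus grown in Todd-Hewitt broth flasks at 37°C with shaking, with or without nonformulated GML at 20, 50 or 100 µg/ml. The starting inoculum was 3.0 x 10^6/ml. Samples were taken over 24 h for CFU plate counts.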

[2] = Effect on growth of vaginal Lactobacillus flora in rhesus monkey administered twice daily dose of 5% compound-formulated gel for first 8 weeks followed by 3-weeks rest period and subsequent once daily dose for […] measured 6 months post dose; conditions: in vivo, topical_or_ocular, 4383 h
Outline: (§2)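 Rhesus macaques (9 on GML, 3 on vehicle per time point) received 1 ml intravaginal gel containing 50 mg GML in K-Y warming gel, or vehicle gel, by needleless syringe. Dosing was twice daily for 8 weeks, then 3 weeks of rest, then once daily for 11 weeks. Vaginal swabs were taken 1 h post-dose, held at 4°C, serially diluted in Todd-Hewitt broth and plated on chocolate agar at 37°C in 7% CO2.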

[3] = test system: Lactobacillus crispatus; assay: Suppression of cell viability loss of Lactobacillus crispatus in stationary phase culture at 100 ug/ml after 48 hrs; format: functional
Outline: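 Stationary-phase L. crispatus broth cultures were incubated a further 48 h at 37°C without GML or with GML at 100 µg/ml. Viable counts were then determined by plating.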

[4] = test system: Staphylococcus aureus; assay: Growth inhibition of Staphylococcus aureus MN8 using 5% compound-formulated gel after 24 hrs; format: functional, organism-based
Outline: (§3)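 Agar disk test: paper disks carrying 30 µl of 5% GML in K-Y warming gel were placed on Todd-Hewitt agar lawns of about 10^6 L. crispatus or S. aureus MN8. Plates were incubated overnight at 37°C in 7% CO2 and scored for visible growth inhibition around the disks. Done in quadruplicate.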

[5] = test system: Lactobacillus crispatus; assay: Suppression of cell viability loss of Lactobacillus crispatus in stationary phase culture at 100 ug/ml after 48 hrs
[6] = test system: Human immunodeficiency virus 1; assay: Antiviral activity against HIV1 infected in human T cells assessed as inhibition of viral infection at 100 ug/mL; format: functional, organism-based; conditions: T-cell
[7] = test system: Staphylococcus; assay: Effect on growth of vaginal coagulase negative staphylococci flora in rhesus monkey administered twice daily dose of 5% compound-formulated gel for first 8 weeks followed by 3-weeks rest period and subsequent once daily dose for […] measured 6 months post dose; format: functional, organism-based; outline: as §2
[8] = Effect on growth of Lactobacillus crispatus at 20 ug/ml after 24 hrs; outline: as §1
[9] = test system: Staphylococcus aureus; assay: Inhibition of Staphylococcus aureus MN8 infection induced IL-8 production in human HVEC assessed as at 100 ug/ml by enzyme-linked immunosorbent assay; format: functional, organism-based
Outline: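 Human vaginal epithelial cells in keratinocyte serum-free medium without antibiotics were seeded 2–3 days beforehand in 96-well plates. S. aureus MN8 was grown overnight in Todd-Hewitt broth, washed and resuspended in PBS at pH 7.2. Cells received 10^6–10^8 CFU in triplicate, with or without GML at 100 µg/ml, for 6 h. IL-8 was measured by ELISA.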

[10] = test system: Gardnerella; assay: Bactericidal activity against Gardnerella at >=20 ug/ml; format: functional
[11] = test system: Rhesus monkey; assay: Toxicity in rhesus monkey assessed as induction of vaginal inflammation administered twice daily dose of 5% compound-formulated gel for first 8 weeks followed by 3-weeks rest period and subsequent once daily dose for […] measured 6 months post dose by extensive colposcopy; format: organism-based, Macaca mulatta; conditions: in vivo, topical_or_ocular, 4383 h
[12] = Effect on growth of Lactobacillus crispatus using 5% compound-formulated gel after 24 hrs; outline: as §3
[13] = test system: Helicobacter; assay: Bactericidal activity against Helicobacter at >=20 ug/ml; format: functional
[14] = test system: Rhesus monkey; assay: Toxicity in rhesus monkey assessed as induction of vaginal mucosal lesions administered twice daily dose of 5% compound-formulated gel for first 8 weeks followed by 3-weeks rest period and subsequent once daily dose for […] measured 6 months post dose by extensive colposcopy; format: organism-based, Macaca mulatta; conditions: in vivo, topical_or_ocular, 4383 h
[15] = Effect on lactic acid production in Lactobacillus crispatus at 50 ug/ml after 8 to 24 hrs; format: ADME
Outline: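 Todd-Hewitt broth cultures of L. crispatus were started at 3.0 x 10^6/ml with or without nonformulated GML at 50 µg/ml and incubated at 37°C with shaking. Culture pH was measured on samples removed at set times as an acid-production read-out.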

[16] = test system: Haemophilus; assay: Bactericidal activity against Haemophilus at >=20 ug/ml; format: functional, organism-based

In the case of `CCCCCCCCCCCC(=O)OCC(O)CO` (stereo unspecified) [GLYCEROL MONOLAURATE], the Activity [1] is reported as “Non-toxic”, the Activity [2] is reported as “Non-toxic” and the Activity [3] is reported as “Active”. The “growth inhibition (GI)” value [4] was “Active”, the Activity [5] was “Active” and the inhibition [6] was “Active”. For the same compound, the Activity [7] was “Non-toxic”, the Activity [8] was “Non-toxic” and the inhibition [9] was “Active”. For the same compound, the inhibition [10] was “Active”, the Activity [11] was “Non-toxic” and the Activity [12] was “Non-toxic”. The inhibition [13] was “Active”, the Activity [14] was “Non-toxic” and the Activity [15] was “Non-toxic”. The inhibition [16] was “Active”.
